Measurements as given in ChEMBL document CHEMBL3046238, “Synthesis and biological activity evaluation of 1,2,3-thiadiazole derivatives as potential elicitors with highly systemic acquired resistance” (2009).
Active and inactive are the calls of the source. No cut-off for these calls is given here.

Tests used:
Assay type in all cases: functional
Tobacco mosaic virus [1] = assay: In vivo antiviral activity against Tobacco mosaic virus (TMV) infected tobacco leaves exposed to 500 ug/mL for 20 min assessed as inhibition of viral growth measured 72 hr post compound treatment compound by half-leaf juice rubbing method
Summary of the method: (§1)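 Half-leaf method on tobacco. A fresh leaf from a plant at the 5-6 leaf age was rub-inoculated with TMV (5.88×10-2 μg/mL) and cut along the main vein. One half was immersed in compound solution and the other in double-distilled water, each for 20 min. Halves were kept at 25 °C and 100% humidity for 72 h, then lesions were counted. Three replicates were run. Inhibition = (CK−A)/CK×100 from mean lesion numbers.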

Tobacco mosaic virus [2] = assay: (§2) Induction of systemic acquired resistance against Tobacco mosaic virus (TMV) in tobacco plants exposed to 500 ug/mL compound through irrigation based soil treatment followed by 7 days culture under green house conditions assessed as inhibition of viral growth in leaves infected with Tobacco mosaic virus (TMV) measured 72 hr post viral infection by half-leaf juice rubbing method; design: scale not given: the % may be the effect or the level left
Summary of the method: (§3)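 Tobacco plants received compound by leaf spray or by soil irrigation, with double-distilled water as CK. Newly grown leaves were then rub-inoculated with TMV (5.88×10-2 μg/mL), and plants were kept at 25 °C for 72 h. Lesions on inoculated leaves were counted. Inhibition = (CK−A)/CK×100 from mean lesion numbers versus control.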

Tobacco mosaic virus [3] = assay: as §2, with “100” for “500”, “leaf spray” for “irrigation based soil treatment”; design: scale not given: the % may be the effect or the level left; summary of the method: as §3
Tobacco mosaic virus [4] = assay: In vivo antiviral activity against Tobacco mosaic virus (TMV) infected tobacco leaves exposed to 50 ug/mL for 20 min assessed as inhibition of viral growth measured 72 hr post compound treatment compound by half-leaf juice rubbing method; summary of the method: as §1
Tobacco mosaic virus [5] = assay: Antiviral activity against Tobacco mosaic virus (TMV) infected tobacco leaves exposed to 500 ug/mL for 20 min assessed as inhibition of viral growth measured 72 hr post compound treatment compound by half-leaf juice rubbing method; summary of the method: as §1
Tobacco mosaic virus [6] = assay: as §2, with “50” for “500”; design: scale not given: the % may be the effect or the level left; summary of the method: as §3
Tobacco mosaic virus [7] = assay: as §2, with “1000” for “500”, “leaf spray” for “irrigation based soil treatment”; design: scale not given: the % may be the effect or the level left; summary of the method: as §3
Tobacco mosaic virus [8] = assay: Antiviral activity against Tobacco mosaic virus (TMV) infected tobacco leaves exposed to 50 ug/mL for 20 min assessed as inhibition of viral growth measured 72 hr post compound treatment compound by half-leaf juice rubbing method; summary of the method: as §1
Tobacco mosaic virus [9] = assay: In vivo antiviral activity against Tobacco mosaic virus (TMV) infected tobacco leaves exposed to 100 ug/mL for 20 min assessed as inhibition of viral growth measured 72 hr post compound treatment compound by half-leaf juice rubbing method; summary of the method: as §1
Tobacco mosaic virus [10] = assay: as §2, with “50” for “500”, “leaf spray” for “irrigation based soil treatment”; design: scale not given: the % may be the effect or the level left; summary of the method: as §3
Tobacco mosaic virus [11] = assay: as §2, with “10” for “500”, “leaf spray” for “irrigation based soil treatment”; design: scale not given: the % may be the effect or the level left
Summary of the method: (§4)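 Tobacco plants receive compound either as leaf spray or as soil irrigation. Newly grown leaves are then rubbed with TMV (5.88 × 10-2 μg/mL). Plants are held 72 h at 25 °C and viral lesions are counted. Inhibition ratio = (CK − A)/CK × 100, from mean lesion numbers versus control. Water is CK; tiadinil and BTH are positive controls.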

Tobacco mosaic virus [12] = assay: In vivo antiviral activity against Tobacco mosaic virus (TMV) infected tobacco leaves exposed to 10 ug/mL for 20 min assessed as inhibition of viral growth measured 72 hr post compound treatment compound by half-leaf juice rubbing method
Puccinia triticina [13] = assay: Antifungal activity against Puccinia triticina inoculated on 500 ug/mL compound pre-treated wheat plants with 3 to 5 leaves assessed as growth inhibition
Summary of the method: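 Healthy wheat plants at the 3-5 leaf stage were sprayed with compound (500 μg/mL) and then inoculated with spores. Inhibition percentage was calculated against the corresponding spore stack.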

Tobacco mosaic virus [14] = assay: Antiviral activity against Tobacco mosaic virus (TMV) infected tobacco leaves exposed to 10 ug/mL for 20 min assessed as inhibition of viral growth measured 72 hr post compound treatment compound by half-leaf juice rubbing method
Summary of the method: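 Direct (in vitro) anti-TMV test by half-leaf method. A tobacco leaf at 5-6 leaf age is rubbed with TMV (5.88 × 10-2 μg/mL) and cut along the main vein. One half is immersed in compound and the other in double-distilled water for 20 min. Halves are kept 72 h at 25 °C and 100% humidity, then lesions are counted. Inhibition is derived from mean lesion numbers on the two halves. Triplicates; DHT is the positive control.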

Tobacco mosaic virus [15] = assay: as §2, with “100” for “500”; design: scale not given: the % may be the effect or the level left; summary of the method: as §3
Tobacco mosaic virus [16] = assay: Antiviral activity against Tobacco mosaic virus (TMV) infected tobacco leaves exposed to 100 ug/mL for 20 min assessed as inhibition of viral growth measured 72 hr post compound treatment compound by half-leaf juice rubbing method; summary of the method: as §1
Tobacco mosaic virus [17] = assay: as §2, with “1000” for “500”; design: scale not given: the % may be the effect or the level left; summary of the method: as §3
Tobacco mosaic virus [18] = assay: as §2, with “10” for “500”; design: scale not given: the % may be the effect or the level left; summary of the method: as §4
Tobacco mosaic virus [19] = assay: Antiviral activity against Tobacco mosaic virus (TMV) infected tobacco leaves exposed to 1000 ug/mL for 20 min assessed as inhibition of viral growth measured 72 hr post compound treatment compound by half-leaf juice rubbing method; summary of the method: as §1
Tobacco mosaic virus [20] = assay: as §2, with “leaf spray” for “irrigation based soil treatment”; design: scale not given: the % may be the effect or the level left; summary of the method: as §3
Puccinia triticina [21] = assay: Antifungal activity against Puccinia triticina inoculated on 100 ug/mL compound pre-treated wheat plants with 3 to 5 leaves assessed as growth inhibition
Phomopsis asparagi = assay: Antifungal activity against Phomopsis asparagi assessed as growth inhibition at 50 ug/mL measured after 2 days post dose; conditions: 48 h, read-out: GI
Rhizoctonia solani = assay: Antifungal activity against Rhizoctonia solani assessed as growth inhibition at 50 ug/mL measured after 2 days post dose
Mycosphaerella arachidis = assay: Antifungal activity against Mycosphaerella arachidis assessed as growth inhibition at 50 ug/mL measured after 2 days post dose; conditions: 48 h, read-out: GI
Alternaria mali = assay: Antifungal activity against Alternaria mali assessed as growth inhibition at 50 ug/mL measured after 2 days post dose; conditions: 48 h, read-out: GI
Fusarium fujikuroi = assay: Antifungal activity against Fusarium fujikuroi assessed as growth inhibition at 50 ug/mL measured after 2 days post dose; conditions: 48 h, read-out: GI
Phytophthora infestans = assay: Antifungal activity against Phytophthora infestans assessed as growth inhibition at 50 ug/mL measured after 2 days post dose
Summary of the method: (§5)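 Compound stock at 500 μg/mL in DMF, diluted with sterile water in the dish and mixed into potato dextrose agar before setting. A 4 mm diameter fungal plug is placed on the plate and cultured at 24-26 °C. Colony diameter is measured after 2 days.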

Botrytis cinerea = assay: Antifungal activity against Botryotinia fuckeliana assessed as growth inhibition at 50 ug/mL measured after 2 days post dose; conditions: 48 h, read-out: GI
Fusarium graminearum = assay: Antifungal activity against Fusarium graminearum assessed as growth inhibition at 50 ug/mL measured after 2 days post dose; conditions: 48 h, read-out: GI; summary of the method: as §5
Sclerotinia sclerotiorum = assay: Antifungal activity against Sclerotinia sclerotiorum assessed as growth inhibition at 50 ug/mL measured after 2 days post dose; conditions: 48 h, read-out: GI
Cytospora mali = assay: Antifungal activity against Valsa mali assessed as growth inhibition at 50 ug/mL measured after 2 days post dose; conditions: 48 h, read-out: GI
[22] = tested on: Botryosphaeria berengeriana; assay: Antifungal activity against Botryosphaeria berengeriana assessed as growth inhibition at 50 ug/mL measured after 2 days post dose
Colletotrichum lagenaria = assay: Antifungal activity against Colletotrichum lagenaria assessed as growth inhibition at 50 ug/mL measured after 2 days post dose; conditions: 48 h, read-out: GI
Alternaria solani = assay: Antifungal activity against Alternaria solani assessed as growth inhibition at 50 ug/mL measured after 2 days post dose; conditions: 48 h, read-out: GI
[23] = tested on: Colletotrichum gloeosporioides; assay: Antifungal activity against Glomerella cingulata assessed as growth inhibition at 50 ug/mL measured after 2 days post dose; conditions: 48 h, read-out: GI
Ceratobasidium cereale = assay: Antifungal activity against Ceratobasidium cereale assessed as growth inhibition at 50 ug/mL measured after 2 days post dose
Alternaria kikuchiana = assay: Antifungal activity against Alternaria kikuchiana assessed as growth inhibition at 50 ug/mL measured after 2 days post dose; conditions: 48 h, read-out: GI
[24] = tested on: Fusarium oxysporum f. sp. vasinfectum; assay: Antifungal activity against Fusarium oxysporum f. sp. vasinfectum assessed as growth inhibition at 50 ug/mL measured after 2 days post dose; conditions: 48 h, read-out: GI
Ustilaginoidea virens = assay: Antifungal activity against Villosiclava virens assessed as growth inhibition at 50 ug/mL measured after 2 days post dose; conditions: 48 h, read-out: GI
Fusarium oxysporum = assay: Antifungal activity against Fusarium oxysporum assessed as growth inhibition at 50 ug/mL measured after 2 days post dose; conditions: 48 h, read-out: GI
Tobacco mosaic virus [25] = assay: In vivo antiviral activity against Tobacco mosaic virus (TMV) infected tobacco leaves exposed to 1000 ug/mL for 20 min assessed as inhibition of viral growth measured 72 hr post compound treatment compound by half-leaf juice rubbing method; summary of the method: as §1
Tobacco mosaic virus [26] = assay: as §2, with “2000” for “500”, “leaf spray” for “irrigation based soil treatment”; design: scale not given: the % may be the effect or the level left; summary of the method: as §3
Tobacco mosaic virus [27] = assay: as §2, with “2000” for “500”; design: scale not given: the % may be the effect or the level left; summary of the method: as §3
Tobacco mosaic virus [28] = assay: Antiviral activity against Tobacco mosaic virus (TMV) infected tobacco leaves exposed to 2000 ug/mL for 20 min assessed as inhibition of viral growth measured 72 hr post compound treatment compound by half-leaf juice rubbing method; summary of the method: as §1
Tobacco mosaic virus [29] = assay: In vivo antiviral activity against Tobacco mosaic virus (TMV) infected tobacco leaves exposed to 2000 ug/mL for 20 min assessed as inhibition of viral growth measured 72 hr post compound treatment compound by half-leaf juice rubbing method; summary of the method: as §1

Structure (SMILES) | growth inhibition (GI) (Tobacco mosaic virus [1]) | Activity (Tobacco mosaic virus [2]) | Activity (Tobacco mosaic virus [3]) | growth inhibition (GI) (Tobacco mosaic virus [4]) | growth inhibition (GI) (Tobacco mosaic virus [5]) | Activity (Tobacco mosaic virus [6]) | Activity (Tobacco mosaic virus [7]) | growth inhibition (GI) (Tobacco mosaic virus [8]) | growth inhibition (GI) (Tobacco mosaic virus [9]) | Activity (Tobacco mosaic virus [10]) | growth inhibition (GI) (Puccinia triticina [13]) | Activity (Tobacco mosaic virus [15]) | growth inhibition (GI) (Tobacco mosaic virus [16]) | Activity (Tobacco mosaic virus [17]) | growth inhibition (GI) (Tobacco mosaic virus [19]) | Activity (Tobacco mosaic virus [20]) | growth inhibition (GI) (Tobacco mosaic virus [25]) | Activity (Tobacco mosaic virus [26]) | Activity (Tobacco mosaic virus [27]) | growth inhibition (GI) (Tobacco mosaic virus [28]) | also measured
CSC(=O)c1cccc2nnsc12 [ACIBENZOLAR-S-METHYL] | 8% | 95% | 95% | 15% | 4% | 92% | 97% | 0% | 10% | 92% | 0% | 96% | 2% | 98% | 8% | 95% | – | – | – | – | Activity (Tobacco mosaic virus [11]): 50%; growth inhibition (GI) (Tobacco mosaic virus [12]): 6%; growth inhibition (GI) (Tobacco mosaic virus [14]): 0%; Activity (Tobacco mosaic virus [18]): 63%
N#Cc1c(Cl)c(Cl)c(Cl)c(C#N)c1Cl [CHLOROTHALONIL] | – | – | – | – | – | – | – | – | – | – | – | – | – | – | – | – | – | – | – | – | growth inhibition (GI) (Puccinia triticina [21]): 100%
Cc1ccc(NC(=O)c2snnc2C)cc1Cl [TIADINIL] | 0% | – | – | – | 0% | – | – | – | – | 63% | 40% | – | – | – | – | 40% | – | – | – | – | inhibition of growth at 50 µg/mL (Phomopsis asparagi): 60%; growth inhibition (GI) (Rhizoctonia solani): inactive; inhibition of growth at 50 µg/mL (Mycosphaerella arachidis): 13.6%; inhibition of growth at 50 µg/mL (Alternaria mali): 32.1%; inhibition of growth at 50 µg/mL (Fusarium fujikuroi): 0%; growth inhibition (GI) (Phytophthora infestans): inactive; inhibition of growth at 50 µg/mL (Botrytis cinerea): 23.9%; inhibition of growth at 50 µg/mL (Fusarium graminearum): 25%; inhibition of growth at 50 µg/mL (Sclerotinia sclerotiorum): 34.4%; inhibition of growth at 50 µg/mL (Cytospora mali): 3.6%; growth inhibition (GI) [22]: inactive; inhibition of growth at 50 µg/mL (Colletotrichum lagenaria): 22.8%; inhibition of growth at 50 µg/mL (Alternaria solani): 0%; inhibition of growth at 50 µg/mL [23]: 51.6%; growth inhibition (GI) (Ceratobasidium cereale): inactive; inhibition of growth at 50 µg/mL (Alternaria kikuchiana): 0%; inhibition of growth at 50 µg/mL [24]: 5.3%; inhibition of growth at 50 µg/mL (Ustilaginoidea virens): 12%; inhibition of growth at 50 µg/mL (Fusarium oxysporum): 12.5%
O=C(O)c1cccc2nnsc12 [1,2,3-benzothia-diazole-7-carboxylic acid] | 5% | 5% | 0% | 0% | 3% | 10% | 8% | 7% | 8% | 3% | – | 0% | 5% | 8% | 6% | 5% | 18% | 12% | 2% | 8% | –
CC(N)CC(=O)O (stereo not drawn) | 5% | 72% | 30% | 0% | 7% | 46% | 55% | 0% | 9% | 0% | – | 54% | 4% | 80% | 0% | 50% | 10% | 65% | 80% | 5% | growth inhibition (GI) (Tobacco mosaic virus [29]): 8%
O=C1NCNC(=O)N1 | 42% | 8% | – | – | 49% | – | – | – | – | – | – | – | – | – | – | 5% | – | – | – | – | –
